Data on 22 molecules can be found in ChEMBL document CHEMBL3351774, “Inhibitory activities of propolis and its promising component, caffeic acid phenethyl ester, against amyloidogenesis of human transthyretin” (J Med Chem, 2014).

Experiment [1] addresses Transthyretin (Homo sapiens, UniProt P02766, V50M). Description: (§1) Inhibition of TTR V30M mutant (unknown origin) expressed in Escherichia coli assessed as inhibition of amyloid fibril formation by fluorescence assay. Put shortly:
(§2)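 Compounds were tested at 2.5−80 μM with at least four concentrations. EC50 came from a four-parameter logistic least-squares fit. Standard deviations and p values were taken from triplicate experiments.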

In experiment [2] the test system is Transthyretin (Homo sapiens), P02766 [V50M]. The experiment is described as follows: Competitive binding to TTR V30M mutant (unknown origin) expressed in Escherichia coli at 1 to 80 uM by fluorescence assay. The method, boiled down:
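Thioflavin T competition check: preformed V30M fibrils (10 μM V30M with 66.8 μM thioflavin T, 37 °C, 72 h) were mixed with compounds at 0−80 μM final, with 20 μM thioflavin T and 200 mM Tris-HCl pH 8.0 final. Emission 460−700 nm was recorded with excitation at 440 nm.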

Experiment [3] shares this test system. The experiment is described as follows: Inhibition of TTR V30M mutant (unknown origin) expressed in Escherichia coli assessed as inhibition of amyloid fibril formation at 20 uM by fluorescence assay. The method, boiled down:
(§3)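 Acid-mediated aggregation of 10 μM Ni-NTA-purified V30M, read by thioflavin T fluorescence at 484 nm (excitation 440 nm). Compounds were tested at 2.5−80 μM with at least four concentrations. EC50 came from a four-parameter logistic least-squares fit. Standard deviations and p values were taken from triplicate experiments.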

Experiment [4] has the same test system. The experiment is described as follows: Inhibition of acid-mediated dissociation of TTR V30M mutant (unknown origin) expressed in Escherichia coli after 30 mins by SDS-PAGE. Put shortly: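 V30M in 20 mM Tris-Cl pH 8.0, 150 mM NaCl was preincubated with compound (ethanol stock) for 30 min at room temperature. Four volumes of 0.1 M sodium acetate pH 4.5 were then added, and the sample was held at 310 K for 8 days (7.3 μM protein; compound 7.3 or 36.5 μM final). Glutaraldehyde cross-linking ran 5 min and was stopped with borohydride. Bands were resolved by 15% SDS-PAGE and silver-stained.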

For experiment [5] the test system is unchanged. Description: Displacement of ANS from TTR V30M mutant (unknown origin) expressed in Escherichia coli at 1 to 50 uM after 5 mins by fluorescence assay. The method, boiled down: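 ANS displacement on 2 μM Ni-NTA-purified V30M in 50 mM Tris-HCl pH 7.4, 150 mM NaCl at 298 K. ANS and compound were added in sequence, stirred and equilibrated 5 min. Dilution stayed below 0.4%. Emission 400−540 nm was read with excitation at 280 nm.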

Experiment [6] shares this test system. Description: Inhibition of TTR V30M mutant (unknown origin) expressed in Escherichia coli assessed as inhibition of amyloid fibril formation at 5 uM by fluorescence assay. Put shortly: as §3
For experiment [7] the test system is unchanged. Description: Inhibition of TTR V30M mutant (unknown origin) expressed in Escherichia coli assessed as inhibition of amyloid fibril formation at 80 uM by fluorescence assay. Put shortly: as §3
The test system is the same in experiment [8]. The experiment is described as follows: Inhibition of TTR V30M mutant (unknown origin) expressed in Escherichia coli assessed as inhibition of amyloid fibril formation at 10 uM by fluorescence assay. Put shortly: as §3
The test system is the same in experiment [9]. Description: Inhibition of TTR V30M mutant (unknown origin) expressed in Escherichia coli assessed as inhibition of amyloid fibril formation at 40 uM by fluorescence assay. Put shortly:
as §3

The test system is the same in experiment [10]. The experiment is described as §1. The method, boiled down: as §2
In experiment [11] the target is Transthyretin (Homo sapiens, UniProt P02766, I104T). Description: Inhibition of TTR I84T mutant (unknown origin) expressed in Escherichia coli assessed as inhibition of amyloid fibril formation by fluorescence assay.
Experiment [12] concerns the target Transthyretin (Homo sapiens, UniProt P02766, L75P). Description: Inhibition of TTR L55P mutant (unknown origin) expressed in Escherichia coli assessed as inhibition of amyloid fibril formation by fluorescence assay.

Activity calls are given as the source filed them. No cut-off for these calls is given here.

With `COc1ccc(/C=C/C(=O)OCCc2ccccc2)cc1O`, the EC50 at Transthyretin [1] (read-out: EC50) turned out to be 11 µM. The outcome in experiment [2] was inactive.

Regarding `COc1ccc(/C=C/C(=O)OCCc2ccccc2)cc1OC`, the EC50 at Transthyretin [1] (read-out: EC50) is 58 µM. Moreover, the result in experiment [2] was inactive.

On to `COc1cc(/C=C/C(=O)OCCc2ccccc2)ccc1O`, for which the EC50 at Transthyretin [1] (read-out: EC50) was 7.9 µM. The values for the inhibition in [3] and in experiment [4] were under 20% and “Dose-dependent effect”, respectively. For the same molecule, the outcome in experiment [5] was Active. The outcome in [2] was inactive.

Consider `COc1ccc(CC(C)C(C)Cc2ccc(OC)c(OC)c2)cc1OC` (stereo not drawn), for which the EC50 result at Transthyretin [1] is on record as “Not Active”. Further, in experiment [3], the inhibition was under 20%.

Take `CCCCCCCCOC(=O)/C=C/c1ccc(O)c(O)c1`: the inhibition in [3] was determined as 47%; in [6] it was 27%; in [7] it was 53%; in experiment [8], 44%; in [9] it was 49%.

In the case of `COc1cc(CNC(=O)CCCC/C=C/C(C)C)ccc1O`, the inhibition in experiment [3] is under 20%.

On to `COc1cc(C[C@H]2COC(=O)[C@@H]2Cc2ccc(O)c(OC)c2)ccc1O`, for which the inhibition in [3] was under 12%.

Regarding `O=C(/C=C/c1ccc(O)c(O)c1)O[C@@H]1C[C@](O)(C(=O)O)C[C@@H](O)[C@H]1O`, the inhibition result in [10] is “inactive”.

For the molecule `O=C(/C=C/c1ccccc1)OCCc1ccccc1`, the inhibition result in [10] is “inactive”.

As to `O=C(O)c1cc(-c2ccc(F)cc2F)ccc1O`, in [3], the inhibition was under 20%.

For `O=C1OC[C@H](Cc2cccc(O)c2)[C@H]1Cc1cccc(O)c1`, in experiment [3], the inhibition was under 20%.

Consider `OC[C@H](Cc1cccc(O)c1)[C@H](CO)Cc1cccc(O)c1`, for which the inhibition in experiment [3] is under 20%.

In the case of `c1cc2c(cc1[C@H]1OC[C@H]3[C@@H]1CO[C@@H]3c1ccc3c(c1)OCO3)OCO2`, the inhibition in experiment [3] was under 20%.

Consider `O=C(/C=C/c1ccc(O)c(O)c1)OCc1ccccc1` [BENZYL CAFFEATE], for which the EC50 at Transthyretin [1] (read-out: EC50) turned out to be 16 µM. Moreover, the result in [2] was Active.

On to `O=C(/C=C/c1ccc(O)c(O)c1)OCCc1ccccc1` [CAFFEIC ACID PHENETHYL ESTER], for which the EC50 at Transthyretin [1] (read-out: EC50) is 8.6 µM. In experiment [3], the inhibition was under 20%. In addition, in [5], the outcome was Active. Further, the result in experiment [2] was inactive.

Take `O=C(O)/C=C/c1ccc(O)c(O)c1` [CAFFEIC ACID]: on Transthyretin [1] (read-out: EC50), the EC50 was 97 µM. The result in [2] was inactive.

For `COc1cc(CC(C)C(C)Cc2ccc(O)c(OC)c2)ccc1O` (stereo not drawn) [DIHYDROGUAIARETIC ACID], at Transthyretin [1] (read-out: EC50), the EC50 came out at 6.3 µM. In addition, the inhibition in experiment [3] was under 20%. For the same molecule, in experiment [5], the result was Active. The outcome in experiment [2] was inactive.

`CCOC(=O)/C=C/c1ccc(O)c(O)c1` [ETHYL CAFFEATE]: the EC50 on Transthyretin [1] (read-out: EC50) came out at 23 µM. Besides, in [3], the inhibition is under 20%. Also, the result in experiment [5] was Active. In experiment [2], the outcome was inactive.

Take `COC(=O)/C=C/c1ccc(O)c(O)c1` [METHYLCAFFEATE]: the EC50 at Transthyretin [1] (read-out: EC50) worked out at 67 µM. The outcome in [2] was inactive.

With `CC(Cc1ccc(O)c(O)c1)C(C)Cc1ccc(O)c(O)c1` (stereo not drawn) [NORDIHYDROGUAIARETIC ACID], the EC50 was determined as 7.3 µM on Transthyretin [1] (read-out: EC50), 8.5 µM at Transthyretin [11] and 12.6 µM at Transthyretin [12]. The inhibition in experiment [3] was under 20%. The result in [5] was Active. In addition, in experiment [2], the result was inactive.

For the molecule `CC(C)=CCOC(=O)/C=C/c1ccc(O)c(O)c1` [PRENYL CAFFEATE], the EC50 on Transthyretin [1] (read-out: EC50) came out at 21 µM. In addition, the inhibition in experiment [3] is under 20%. In addition, the outcome in experiment [2] was inactive.

In the case of `O=C(/C=C/c1ccc(O)c(O)c1)O[C@H](Cc1ccc(O)c(O)c1)C(=O)O` [ROSMARINIC ACID], at Transthyretin [1] (read-out: EC50), the EC50 is 8.6 µM. Further, the outcome in [2] was inactive.

As a reminder, the EC50 is the concentration giving half of the maximal effect. The inhibition is the change of the read-out against control, counted positive when it falls.
